Data on one compound can be found in publication PMC3184254 (Nature Chemical Biology, 2011).

The term IC50 denotes the midpoint of a concentration-inhibition curve. For orientation: inhibition means the percentage by which the read-out fell short of the control. The low end stands for a weak effect, the high end for a strong effect. Broadly, the IC90 is the concentration at which the effect reaches the 90% level.

Molecules are shown by their SMILES. Read-outs that look alike come from different tables or passages of the source. Where only a bound is given, the exact number is not on record here.

Test [1] concerns the target T1, SETD7 (Homo sapiens, UniProt Q8WTS6).
T1 sequence (Q8WTS6 1-366): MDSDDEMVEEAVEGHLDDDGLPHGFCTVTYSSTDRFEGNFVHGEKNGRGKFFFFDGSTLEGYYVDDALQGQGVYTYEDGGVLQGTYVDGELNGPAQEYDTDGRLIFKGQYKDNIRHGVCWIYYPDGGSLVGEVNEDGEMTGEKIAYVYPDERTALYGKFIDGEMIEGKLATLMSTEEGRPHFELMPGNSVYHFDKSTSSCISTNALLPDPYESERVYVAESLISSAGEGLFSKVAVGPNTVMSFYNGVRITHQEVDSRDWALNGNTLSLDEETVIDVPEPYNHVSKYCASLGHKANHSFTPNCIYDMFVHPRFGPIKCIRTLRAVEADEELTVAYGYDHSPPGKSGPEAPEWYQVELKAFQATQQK
Nature of the test: SAHH-coupled assay, SETD7. The format is biochemical. An outline of the steps: (§1)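 A fluorescence-based coupled assay used S-adenosyl-L-homocysteine hydrolase to follow conversion of cofactor SAM to SAH by the methyltransferase. IC50 values are the average of at least two separate experiments.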

The target of test [2] is MLL (Homo sapiens, UniProt Q03164). Kind of test: BPS Bioscience assay, MLL. The format is biochemical.
In test [3] the target is T2, SETD8 (Homo sapiens, UniProt Q9NQR1).
T2 sequence (Q9NQR1 1-393): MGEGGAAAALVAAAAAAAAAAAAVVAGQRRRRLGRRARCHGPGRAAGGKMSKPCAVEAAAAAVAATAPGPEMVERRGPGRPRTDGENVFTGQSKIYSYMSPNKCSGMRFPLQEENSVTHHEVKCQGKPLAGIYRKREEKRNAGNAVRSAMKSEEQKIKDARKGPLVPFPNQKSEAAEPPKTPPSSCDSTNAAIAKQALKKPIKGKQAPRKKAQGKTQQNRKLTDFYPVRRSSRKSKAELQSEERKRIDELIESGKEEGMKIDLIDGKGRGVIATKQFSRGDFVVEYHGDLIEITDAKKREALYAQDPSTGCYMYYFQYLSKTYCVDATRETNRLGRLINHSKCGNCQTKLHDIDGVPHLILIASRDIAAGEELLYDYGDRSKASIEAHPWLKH
Kind of test: SAHH-coupled assay, SETD8. The format is biochemical. An outline of the steps:
as §1

Test [4] concerns the target T3, G9a (Homo sapiens, UniProt Q96KQ7).
T3 sequence (Q96KQ7 1-1210): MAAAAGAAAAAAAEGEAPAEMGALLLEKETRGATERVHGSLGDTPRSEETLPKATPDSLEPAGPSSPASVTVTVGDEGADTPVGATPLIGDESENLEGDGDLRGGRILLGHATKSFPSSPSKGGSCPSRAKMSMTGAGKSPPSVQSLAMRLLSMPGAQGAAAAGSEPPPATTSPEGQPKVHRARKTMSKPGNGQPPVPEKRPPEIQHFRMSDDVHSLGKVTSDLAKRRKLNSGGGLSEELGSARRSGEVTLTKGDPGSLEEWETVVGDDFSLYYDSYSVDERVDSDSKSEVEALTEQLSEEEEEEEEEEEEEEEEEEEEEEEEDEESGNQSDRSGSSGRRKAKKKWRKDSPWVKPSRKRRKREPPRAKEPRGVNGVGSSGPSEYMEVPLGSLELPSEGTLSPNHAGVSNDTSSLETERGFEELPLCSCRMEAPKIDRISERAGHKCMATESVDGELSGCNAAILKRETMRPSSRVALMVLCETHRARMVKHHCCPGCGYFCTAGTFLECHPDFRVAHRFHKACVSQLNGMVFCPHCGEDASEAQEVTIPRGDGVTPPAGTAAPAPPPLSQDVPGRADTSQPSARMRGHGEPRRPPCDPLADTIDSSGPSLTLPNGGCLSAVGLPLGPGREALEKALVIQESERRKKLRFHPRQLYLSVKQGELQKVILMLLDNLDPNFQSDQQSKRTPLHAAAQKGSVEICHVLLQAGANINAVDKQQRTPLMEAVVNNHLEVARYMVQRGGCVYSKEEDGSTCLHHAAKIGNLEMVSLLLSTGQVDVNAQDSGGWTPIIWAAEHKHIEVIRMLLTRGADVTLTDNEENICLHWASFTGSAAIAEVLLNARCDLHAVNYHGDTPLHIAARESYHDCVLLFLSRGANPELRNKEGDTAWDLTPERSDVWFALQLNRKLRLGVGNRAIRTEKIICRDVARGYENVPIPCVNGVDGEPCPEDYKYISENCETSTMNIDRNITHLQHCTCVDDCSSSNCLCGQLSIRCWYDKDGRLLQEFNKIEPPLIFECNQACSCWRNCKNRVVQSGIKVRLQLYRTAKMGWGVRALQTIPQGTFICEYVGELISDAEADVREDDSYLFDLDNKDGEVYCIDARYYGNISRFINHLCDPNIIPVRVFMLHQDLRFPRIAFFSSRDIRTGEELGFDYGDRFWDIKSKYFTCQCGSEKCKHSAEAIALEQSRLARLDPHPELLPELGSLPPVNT
Nature of the test: G9a fluorescence-polarization peptide displacement assay. Type of test: binding.

Test [5] concerns the target T3, G9a. Nature of the test: Surface plasmon resonance. Type of test: binding. The settings on record: SPR. Background: Surface plasmon resonance follows binding to a sensor surface in real time, without labels.
Test [6] concerns the target adrenergic α1B receptor (Rattus norvegicus, UniProt P15823). Kind of test: Ricerca Selectivity Panel, adrenergic α1B. The format is binding.
Test [7] concerns the target M1 (Homo sapiens, UniProt P11229). Nature of the test: M1 functional assay. Type of test: cell-based.
Test [8] has as its target M2 (Homo sapiens, UniProt P08172). Kind of test: M2 functional assay. Type of test: cell-based.
Test [9] has as its target M4 (Homo sapiens, UniProt P08173). Kind of test: M4 functional assay. Type of test: cell-based.
The test system of test [10] is H3K9me2 levels in PC3 cells. Nature of the test: H3K9me2 in-cell western, PC3. Type of test: cell-based. To be noted: Homo sapiens, PC-3, read-out: IC50 for reduction of H3K9me2 levels.
For test [11], the system named is histone marks in MDA-MB-231 cells. Kind of test: Quantitative MS analysis of histone modifications. The format is cell-based, human. The settings on record: 1 μM for 48 h. An outline of the steps: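 MDA-MB-231 cells were treated at 1 µM for 48 h. Histones were acid-extracted, derivatized with propionic anhydride and digested with trypsin. Mock and treated samples carried D0 or D5 propionyl labels. Peptides were analysed by LC-MS/MS on an Orbitrap, with all data manually verified.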

For test [12], the system named is H3K9me2 levels in MCF7 cells. Nature of the test: H3K9me2 inhibition, MCF7. Type of test: cell-based. To be noted: Homo sapiens, MCF7, read-out: IC90 for H3K9me2 inhibition.
Test [13] relates to MAGEA2 and DUB1 genes in J1 mES cells. Kind of test: mRNA levels of G9a-regulated endogenous genes. Type of test: cell-based, mouse. The settings on record: day 10; versus untreated or UNC0737-treated cells.

Sequence of M4 (P08173 whole entry): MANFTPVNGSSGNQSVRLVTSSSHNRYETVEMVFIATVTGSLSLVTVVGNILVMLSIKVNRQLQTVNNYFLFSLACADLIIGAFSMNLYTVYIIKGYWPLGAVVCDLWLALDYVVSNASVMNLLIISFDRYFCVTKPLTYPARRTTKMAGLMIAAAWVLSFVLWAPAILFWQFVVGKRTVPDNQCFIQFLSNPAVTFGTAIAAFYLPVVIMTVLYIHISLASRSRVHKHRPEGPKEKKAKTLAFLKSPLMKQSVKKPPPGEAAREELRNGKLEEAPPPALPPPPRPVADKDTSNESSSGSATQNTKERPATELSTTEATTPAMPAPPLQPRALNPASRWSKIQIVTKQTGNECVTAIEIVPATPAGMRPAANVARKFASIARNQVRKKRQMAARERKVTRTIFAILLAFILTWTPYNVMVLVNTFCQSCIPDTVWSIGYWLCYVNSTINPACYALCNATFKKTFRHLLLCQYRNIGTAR
Sequence of M2 (P08172 whole entry): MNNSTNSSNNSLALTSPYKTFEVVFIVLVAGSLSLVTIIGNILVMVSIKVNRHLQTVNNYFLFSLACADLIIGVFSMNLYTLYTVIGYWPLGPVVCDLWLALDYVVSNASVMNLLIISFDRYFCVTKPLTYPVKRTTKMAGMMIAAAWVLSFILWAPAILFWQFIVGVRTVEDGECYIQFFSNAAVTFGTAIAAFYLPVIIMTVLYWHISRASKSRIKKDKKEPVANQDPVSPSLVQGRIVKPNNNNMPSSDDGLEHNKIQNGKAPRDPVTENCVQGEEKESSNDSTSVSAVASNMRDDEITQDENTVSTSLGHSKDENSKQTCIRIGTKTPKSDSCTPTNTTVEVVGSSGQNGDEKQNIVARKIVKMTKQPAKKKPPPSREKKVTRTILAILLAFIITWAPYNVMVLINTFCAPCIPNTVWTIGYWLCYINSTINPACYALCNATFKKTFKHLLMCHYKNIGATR
Sequence of M1 (P11229 whole entry): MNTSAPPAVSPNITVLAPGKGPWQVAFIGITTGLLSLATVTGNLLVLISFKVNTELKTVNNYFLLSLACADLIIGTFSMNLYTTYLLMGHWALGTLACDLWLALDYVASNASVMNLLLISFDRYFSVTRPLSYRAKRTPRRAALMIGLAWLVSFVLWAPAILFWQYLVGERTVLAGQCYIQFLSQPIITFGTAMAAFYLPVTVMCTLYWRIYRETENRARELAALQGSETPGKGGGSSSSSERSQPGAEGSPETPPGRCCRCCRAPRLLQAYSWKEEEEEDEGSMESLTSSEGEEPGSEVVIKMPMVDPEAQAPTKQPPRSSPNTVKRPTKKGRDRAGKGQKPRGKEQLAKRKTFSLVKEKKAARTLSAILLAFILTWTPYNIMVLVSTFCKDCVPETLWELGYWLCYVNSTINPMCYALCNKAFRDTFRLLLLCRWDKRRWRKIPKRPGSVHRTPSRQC
Sequence of adrenergic α1B receptor (P15823 whole entry): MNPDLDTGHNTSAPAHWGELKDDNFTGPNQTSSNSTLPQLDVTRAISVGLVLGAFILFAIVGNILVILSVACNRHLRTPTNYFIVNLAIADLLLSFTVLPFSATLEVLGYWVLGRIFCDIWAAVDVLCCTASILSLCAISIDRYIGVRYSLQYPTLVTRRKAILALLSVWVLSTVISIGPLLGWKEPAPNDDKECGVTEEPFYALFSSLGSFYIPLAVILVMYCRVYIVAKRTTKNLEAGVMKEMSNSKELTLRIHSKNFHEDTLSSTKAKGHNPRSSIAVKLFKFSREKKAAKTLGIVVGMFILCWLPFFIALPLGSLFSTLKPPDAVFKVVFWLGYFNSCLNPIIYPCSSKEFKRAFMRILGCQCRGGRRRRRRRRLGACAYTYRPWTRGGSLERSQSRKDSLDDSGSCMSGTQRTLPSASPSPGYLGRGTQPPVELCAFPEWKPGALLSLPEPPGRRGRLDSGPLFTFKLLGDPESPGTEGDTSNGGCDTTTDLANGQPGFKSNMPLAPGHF

In the case of `COc1cc2c(NC3CCN(C(C)C)CC3)nc(C3CCCCC3)nc2cc1OCCCN1CCCC1` [UNC0638], the IC50 is over 10000 nM in test [1]; “inactive” in test [1] (SAHH-coupled assay); over 10000 nM in [2]; “inactive” in test [2] (assay results from BPS Bioscience); over 10000 nM in test [3]; “inactive” in [3] (SAHH-coupled assay). Also, the IC50 is over 10000 nM in test [7], 480 ± 10 nM in test [8], over 10000 nM in [9] and 59 nM in [10]. In addition, in test [4], the “displacement of fluorescein-labeled 15-mer H3 peptide (residues 1–15)” value is on record as “high efficiency”. In addition, the “disassociation rate (kd)” value in test [5] is 0.057 s⁻¹. For the same compound, in test [6], at 1 µM the inhibition was 69%. Also, the “levels of H3K9me2 by quantitative MS” value in test [11] is given as “considerably lower”. In test [11], the “levels of H3K9me3 by quantitative MS” value is “remained constant”. Further, the “levels of H3K14ac by quantitative MS” value in [11] is on record as “doubled”. In addition, the IC90 in test [12] was found to be 320 nM. Moreover, the “expression of DUB1 and MAGEA2 genes” value in test [13] was “more highly expressed”.
